In the array DNA melting data of Ke et al. (doi:10.1101/2024.01.08.574731):

Experiments:
[1] = folding enthalpy; higher = less favourable; fluorescence melt of hairpins on a sequencing array, two-state fit; conditions: sodium 0.088 M
Outline: (§1)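 Folding enthalpy and melting temperature come from bootstrapped two-state fits to Cy3 fluorescence of library hairpins carrying annealed Cy3 and quencher oligos on a sequenced MiSeq flow cell. Imaging was done in 50 mM Na-HEPES pH 8.0, 25 mM NaCl, stepping by 2.5 °C up to 60 °C, and signals were normalised to pre-quench Cy3 and to control constructs. Results of four replicates were combined by inverse variance, and fitted temperatures were raised by 9.35 °C to match UV melts.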

[2] = melting temperature; fluorescence melt of hairpins on a sequencing array, two-state fit, raised by 9.35 °C to match UV melts; conditions: sodium 0.088 M
Outline: as §1

CGACGCGGAAACGCATCG (((.(((....))).)))
folding enthalpy [1]: -28 kcal/mol
Tm [2]: 49.1 °C

GTTGCCGAAAGGCATAAC ((((((....)))..)))
folding enthalpy [1]: -9 kcal/mol
Tm [2]: 36.8 °C

GATCTACTCATAGATC ((((((....))))))
folding enthalpy [1]: -35.5 kcal/mol
Tm [2]: 41.7 °C

CGATATCGGAAACGATCG (((..(((....))))))
folding enthalpy [1]: -16.8 kcal/mol
Tm [2]: 35.3 °C

GCAATAGGAAACTGTTGC ((((.((....)).))))
folding enthalpy [1]: -33 kcal/mol
Tm [2]: 47.4 °C

GCTTGCTCGAAAGAGAGC (((..(((....))))))
folding enthalpy [1]: -21.3 kcal/mol
Tm [2]: 49.1 °C

GCGTGGACGAAAGTCCGC (((..(((....))))))
folding enthalpy [1]: -11.3 kcal/mol
Tm [2]: 52.8 °C

CGTGTTCGGAAACGAACG (((..(((....))))))
folding enthalpy [1]: -8.25 kcal/mol
Tm [2]: 42.1 °C

GACTAACGAAAGTTTGTC (((.(((....))).)))
folding enthalpy [1]: -30.9 kcal/mol
Tm [2]: 47 °C

GGGTACGAAAGTACGCCC ((((((....)))..)))
folding enthalpy [1]: -13.3 kcal/mol
Tm [2]: 46.1 °C

GGCTTCGGAAACGAGGTC (.(.(((....))).).)
folding enthalpy [1]: -26.3 kcal/mol
Tm [2]: 39.3 °C

GGATACGGAAACGTACCC ((.((((....)))).))
folding enthalpy [1]: -21.1 kcal/mol
Tm [2]: 43.3 °C

GATCCCTGGGGGATC ((((((...))))))
folding enthalpy [1]: -40.5 kcal/mol
Tm [2]: 62.2 °C

GATCTTGTCAAGATC ((((((...))))))
folding enthalpy [1]: -34.2 kcal/mol
Tm [2]: 47.4 °C

GATCCATTGTGGATC ((((((...))))))
folding enthalpy [1]: -38.8 kcal/mol
Tm [2]: 51.7 °C

GATCTCTAAGAGATC ((((((...))))))
folding enthalpy [1]: -31.5 kcal/mol
Tm [2]: 51.5 °C

GCGGATGCCCGC ((((....))))
folding enthalpy [1]: -14.4 kcal/mol
Tm [2]: 55 °C

GGTGGGGGAAACCCTACC (((.(((....))).)))
folding enthalpy [1]: -27.1 kcal/mol
Tm [2]: 52.7 °C

GAAGCGGGAAACCGCCTC ((.((((....)))).))
folding enthalpy [1]: -10.8 kcal/mol
Tm [2]: 36.7 °C

GCCAAGCGAAAGCATGGC ((((.((....)).))))
folding enthalpy [1]: -34.9 kcal/mol
Tm [2]: 67 °C

GTAAATGGAAACATTTAC (((((((....)))))))
folding enthalpy [1]: -31.5 kcal/mol
Tm [2]: 51.3 °C

GGTTTGCGAAAGCAGACC (((.(((....))).)))
folding enthalpy [1]: -34.8 kcal/mol
Tm [2]: 59.5 °C

GGATGAGGAAACTCACCC ((.((((....)))).))
folding enthalpy [1]: -22.3 kcal/mol
Tm [2]: 39.6 °C

GCTCTGCGAAAGCATGGC ((..(((....)))..))
folding enthalpy [1]: -19.6 kcal/mol
Tm [2]: 40.1 °C

GCGCAACGAAAGTTCGC (((.(((....))))))
folding enthalpy [1]: -32 kcal/mol
Tm [2]: 54.9 °C

GCGAAGGGAAACTTTCGC (((((.(....).)))))
folding enthalpy [1]: -30.2 kcal/mol
Tm [2]: 51 °C

GATGACGAAAGTCAATC ((((((....))).)))
folding enthalpy [1]: -16.2 kcal/mol
Tm [2]: 43.7 °C

GGTTACGAAAGTACAACC ((((((....)))..)))
folding enthalpy [1]: -19.1 kcal/mol
Tm [2]: 36.1 °C

GATCTCCGGGGAGATC ((((((....))))))
folding enthalpy [1]: -43.9 kcal/mol
Tm [2]: 55.7 °C

GTGATTGGAAACAATCAC (((((((....)))))))
folding enthalpy [1]: -46.9 kcal/mol
Tm [2]: 58.3 °C

GTTAAACCGAAAGGTAAC (((..(((....))))))
folding enthalpy [1]: -15.2 kcal/mol
Tm [2]: 29.9 °C

GAGTACGAAAGTAGGCTC ((((((....)))..)))
folding enthalpy [1]: -19.6 kcal/mol
Tm [2]: 36.1 °C

GTCCCGGGAAACCGGAAC ((.((((....)))).))
folding enthalpy [1]: -14.9 kcal/mol
Tm [2]: 44.4 °C

GAAAACCGAAAGGTGTTC (((.(((....))).)))
folding enthalpy [1]: -19.9 kcal/mol
Tm [2]: 44.9 °C

GCTCCTGCGAAAGCAAGC (((..(((....))))))
folding enthalpy [1]: -9.07 kcal/mol
Tm [2]: 26.7 °C
